Assay results taken from ChEMBL document CHEMBL2434844, “Synthesis, antimicrobial, antioxidant activities of novel 6-aryl-5-cyano thiouracil derivatives” (Eur J Med Chem, 2013).
In brackets after ≈: the same amount, converted by molar mass. Activity calls are given as the source filed them. No cut-off for these calls is given here.

Tests used:
Format in all cases: functional
Bacillus cereus [1] = test: Antibacterial activity against Bacillus cereus ATCC 14579 after 24 hrs by microdilution technique
Summary of the method: (§1)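 MIC by agar microdilution on Mueller-Hinton agar per NCCLS 1997. Bacteria subcultured overnight at 37 °C on MHA, Candida on SDA at 35 °C for 24-48 h, each passaged at least twice. Incubated 37 °C in humid chamber, read after 24 h.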

Bacillus cereus [2] = test: Antibacterial activity against Bacillus cereus ATCC 14579 at 10 mg/disc after 48 hrs by disc-diffusion method
Summary of the method: (§2)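 Disc diffusion per Bauer method under NCCLS conditions on nutrient agar/Mueller-Hinton agar. Compound dissolved in sterile DMSO at 10 mg/mL, filtered 0.2 µm, stored frozen at -15 °C; 10 mg/disc in DMSO applied. DMSO control. Inhibition zone diameter measured in mm after 48 h incubation at 28 °C.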

Candida albicans [3] = test: Antifungal activity against Candida albicans ATCC 26555 after 24 hrs by microdilution technique; summary of the method: as §1
Aspergillus flavus [4] = test: Antifungal activity against Aspergillus flavus ATCC 11495 at 10 mg/disc after 48 hrs by disc-diffusion method; summary of the method: as §2
Escherichia coli [5] = test: Antibacterial activity against Escherichia coli ATCC 11775 after 24 hrs by microdilution technique; summary of the method: as §1
Staphylococcus aureus [6] = test: Antibacterial activity against Staphylococcus aureus ATCC 12600 at 10 mg/disc after 48 hrs by disc-diffusion method; summary of the method: as §2
Candida albicans [7] = test: Antifungal activity against Candida albicans ATCC 26555 at 10 mg/disc after 48 hrs by disc-diffusion method; summary of the method: as §2
Staphylococcus aureus [8] = test: Antibacterial activity against Staphylococcus aureus ATCC 12600 after 24 hrs by microdilution technique; summary of the method: as §1
Escherichia coli [9] = test: Antibacterial activity against Escherichia coli ATCC 11775 at 10 mg/disc after 48 hrs by disc-diffusion method; summary of the method: as §2
Aspergillus flavus [10] = test: Antifungal activity against Aspergillus flavus ATCC 11495 after 24 hrs by microdilution technique

SMILES | MIC (Bacillus cereus [1]) | MIC (Candida albicans [3]) | MIC (Escherichia coli [5]; DSM 30083 = JCM 1649) | MIC (Staphylococcus aureus [8]; ATCC 12600, 24 h) | MIC (Aspergillus flavus [10]) | MIC (Bacillus cereus [1]; ATCC 14579, 24 h) | MIC (Candida albicans [3]; ATCC 26555, 24 h) | MIC (Escherichia coli [5]; DSM 30083 = JCM 1649, 24 h) | MIC (Aspergillus flavus [10]; ATCC 11495, 24 h) | MIC (Staphylococcus aureus [8]) | diameter of the inhibition zone (DIZ) (Bacillus cereus [2]) | diameter of the inhibition zone (DIZ) (Aspergillus flavus [4]) | diameter of the inhibition zone (DIZ) (Staphylococcus aureus [6]) | diameter of the inhibition zone (DIZ) (Candida albicans [7]) | diameter of the inhibition zone (DIZ) (Escherichia coli [9]; DSM 30083 = JCM 1649) | diameter of the inhibition zone (DIZ) (Escherichia coli [9])
N#Cc1c(-c2ccc(Br)cc2)[nH]c(=S)n2c(=O)[nH]nc12 | inactive | inactive | inactive | 64 µg/mL (≈ 184 µM) | inactive |  |  |  |  |  | inactive | inactive | 11 mm | inactive | inactive | 
N#Cc1c(-c2ccc(F)cc2)[nH]c(=S)n2nnnc12 |  | inactive |  | 16 µg/mL (≈ 58.8 µM) | inactive | 32 µg/mL (≈ 118 µM) |  | 32 µg/mL (≈ 118 µM) |  |  | 15 mm | inactive | 15 mm | inactive |  | 13 mm
N#Cc1c(-c2ccc(Br)cc2)[nH]c(=S)n2c(=O)c(=O)[nH]nc12 | inactive | inactive | inactive | 32 µg/mL (≈ 85.1 µM) |  |  |  |  | 16 µg/mL (≈ 42.5 µM) |  | inactive | 17 mm | 13 mm | inactive | inactive | 
N#Cc1c(-c2ccc(Br)cc2)[nH]c(=S)n2nnnc12 |  | inactive |  | 16 µg/mL (≈ 48 µM) | inactive | 32 µg/mL (≈ 96 µM) |  | 32 µg/mL (≈ 96 µM) |  |  | 13 mm | inactive | 14 mm | inactive |  | 12 mm
Cc1nc2c(C#N)c(-c3ccc(Br)cc3)[nH]c(=S)n2n1 |  |  |  | 128 µg/mL (≈ 370 µM) |  | 128 µg/mL (≈ 370 µM) | 128 µg/mL (≈ 370 µM) | 128 µg/mL (≈ 370 µM) | 256 µg/mL (≈ 739 µM) |  | 6 mm | 7 mm | 7 mm | 8 mm |  | 6 mm
N#Cc1c(-c2ccc(F)cc2)[nH]c(=S)n2c(=S)[nH]nc12 |  |  |  |  | inactive | 64 µg/mL (≈ 211 µM) | 32 µg/mL (≈ 105 µM) | 64 µg/mL (≈ 211 µM) |  | inactive | 11 mm | inactive | inactive | 12 mm |  | 11 mm
N#Cc1c(-c2ccc(Br)cc2)[nH]c(=S)n2c(=S)[nH]nc12 |  |  |  |  | inactive | 64 µg/mL (≈ 176 µM) | 32 µg/mL (≈ 87.9 µM) | 64 µg/mL (≈ 176 µM) |  | inactive | 10 mm | inactive | inactive | 12 mm |  | 11 mm
N#Cc1c(-c2ccc(Br)cc2)[nH]c(=S)n2cnnc12 |  |  |  | 16 µg/mL (≈ 48.2 µM) |  | 16 µg/mL (≈ 48.2 µM) | 16 µg/mL (≈ 48.2 µM) | 16 µg/mL (≈ 48.2 µM) | 16 µg/mL (≈ 48.2 µM) |  | 17 mm | 17 mm | 21 mm | 16 mm |  | 12 mm
N#Cc1c(-c2ccc(Br)cc2)[nH]c(=S)n2ncnc12 |  |  |  | 128 µg/mL (≈ 385 µM) |  | 128 µg/mL (≈ 385 µM) | 128 µg/mL (≈ 385 µM) | 128 µg/mL (≈ 385 µM) | 256 µg/mL (≈ 771 µM) |  | 5 mm | 7 mm | 6 mm | 8 mm |  | 7 mm

The next lines start with results.

MIC (Bacillus cereus [1]) | MIC (Candida albicans [3]) | MIC (Escherichia coli [5]; DSM 30083 = JCM 1649) | MIC (Staphylococcus aureus [8]; ATCC 12600, 24 h) | MIC (Aspergillus flavus [10]) | MIC (Bacillus cereus [1]; ATCC 14579, 24 h) | MIC (Candida albicans [3]; ATCC 26555, 24 h) | MIC (Escherichia coli [5]; DSM 30083 = JCM 1649, 24 h) | MIC (Aspergillus flavus [10]; ATCC 11495, 24 h) | MIC (Staphylococcus aureus [8]) | SMILES | diameter of the inhibition zone (DIZ) (Bacillus cereus [2]) | diameter of the inhibition zone (DIZ) (Aspergillus flavus [4]) | diameter of the inhibition zone (DIZ) (Staphylococcus aureus [6]) | diameter of the inhibition zone (DIZ) (Candida albicans [7]) | diameter of the inhibition zone (DIZ) (Escherichia coli [9]; DSM 30083 = JCM 1649) | diameter of the inhibition zone (DIZ) (Escherichia coli [9])
 |  |  | 32 µg/mL (≈ 72.8 µM) |  | 32 µg/mL (≈ 72.8 µM) | 32 µg/mL (≈ 72.8 µM) | 32 µg/mL (≈ 72.8 µM) | 32 µg/mL (≈ 72.8 µM) |  | COc1cc(-c2[nH]c(=S)nc(N/N=C/c3ccc(F)cc3)c2C#N)cc(OC)c1OC | 17 mm | 15 mm | 19 mm | 16 mm |  | 12 mm
 | inactive |  | 32 µg/mL (≈ 80.5 µM) | inactive | 32 µg/mL (≈ 80.5 µM) |  | 32 µg/mL (≈ 80.5 µM) |  |  | COc1cc(-c2[nH]c(=S)nc(-n3nc(C)cc3C)c2C#N)cc(OC)c1OC | 11 mm | inactive | 11 mm | inactive |  | 12 mm
 |  |  |  | inactive | 64 µg/mL (≈ 170 µM) | 32 µg/mL (≈ 85.2 µM) | 64 µg/mL (≈ 170 µM) |  | inactive | COc1cc(-c2[nH]c(=S)n3c(=S)[nH]nc3c2C#N)cc(OC)c1OC | 11 mm | inactive | inactive | 12 mm |  | 10 mm
 |  |  | 128 µg/mL (≈ 449 µM) |  | 128 µg/mL (≈ 449 µM) | 128 µg/mL (≈ 449 µM) | 128 µg/mL (≈ 449 µM) | 256 µg/mL (≈ 897 µM) |  | Cc1nc2c(C#N)c(-c3ccc(F)cc3)[nH]c(=S)n2n1 | 5 mm | 7 mm | 7 mm | 8 mm |  | 7 mm
 |  |  | 32 µg/mL (≈ 70.9 µM) |  | 32 µg/mL (≈ 70.9 µM) | 32 µg/mL (≈ 70.9 µM) | 32 µg/mL (≈ 70.9 µM) | 32 µg/mL (≈ 70.9 µM) |  | COc1ccc(/C=N/Nc2nc(=S)[nH]c(-c3cc(OC)c(OC)c(OC)c3)c2C#N)cc1 | 15 mm | 15 mm | 17 mm | 15 mm |  | 12 mm
 |  |  | 32 µg/mL (≈ 87.1 µM) |  | 32 µg/mL (≈ 87.1 µM) | 32 µg/mL (≈ 87.1 µM) | 32 µg/mL (≈ 87.1 µM) | 32 µg/mL (≈ 87.1 µM) |  | N#Cc1c(N/N=C/c2ccc(F)cc2)nc(=S)[nH]c1-c1ccc(F)cc1 | 16 mm | 14 mm | 19 mm | 15 mm |  | 12 mm
 |  |  | 128 µg/mL (≈ 472 µM) |  | 128 µg/mL (≈ 472 µM) | 128 µg/mL (≈ 472 µM) | 128 µg/mL (≈ 472 µM) | 256 µg/mL (≈ 944 µM) |  | N#Cc1c(-c2ccc(F)cc2)[nH]c(=S)n2ncnc12 | 6 mm | 7 mm | 7 mm | 8 mm |  | 8 mm
 |  |  | 16 µg/mL (≈ 59 µM) |  | 16 µg/mL (≈ 59 µM) | 16 µg/mL (≈ 59 µM) | 16 µg/mL (≈ 59 µM) | 16 µg/mL (≈ 59 µM) |  | N#Cc1c(-c2ccc(F)cc2)[nH]c(=S)n2cnnc12 | 19 mm | 19 mm | 22 mm | 18 mm |  | 14 mm
 | inactive |  | 32 µg/mL (≈ 98.3 µM) | inactive | 32 µg/mL (≈ 98.3 µM) |  | 32 µg/mL (≈ 98.3 µM) |  |  | Cc1cc(C)n(-c2nc(=S)[nH]c(-c3ccc(F)cc3)c2C#N)n1 | 12 mm | inactive | 13 mm | inactive |  | 11 mm
 |  |  | 128 µg/mL (≈ 358 µM) |  | 128 µg/mL (≈ 358 µM) | 128 µg/mL (≈ 358 µM) | 128 µg/mL (≈ 358 µM) | 256 µg/mL (≈ 716 µM) |  | COc1cc(-c2[nH]c(=S)n3nc(C)nc3c2C#N)cc(OC)c1OC | 6 mm | 7 mm | 6 mm | 8 mm |  | 7 mm
 | inactive |  | 64 µg/mL (≈ 199 µM) | inactive | 64 µg/mL (≈ 199 µM) |  | 64 µg/mL (≈ 199 µM) |  |  | N#Cc1c(NN)nc(=S)[nH]c1-c1ccc(Br)cc1 | 11 mm | inactive | 13 mm | inactive |  | 11 mm
 |  |  | 32 µg/mL (≈ 72.7 µM) |  | 32 µg/mL (≈ 72.7 µM) | 32 µg/mL (≈ 72.7 µM) | 32 µg/mL (≈ 72.7 µM) | 32 µg/mL (≈ 72.7 µM) |  | COc1ccc(/C=N/Nc2nc(=S)[nH]c(-c3ccc(Br)cc3)c2C#N)cc1 | 16 mm | 14 mm | 18 mm | 16 mm |  | 12 mm
 | inactive |  | 16 µg/mL (≈ 46.5 µM) | inactive | 32 µg/mL (≈ 92.9 µM) |  | 32 µg/mL (≈ 92.9 µM) |  |  | COc1cc(-c2[nH]c(=S)n3nnnc3c2C#N)cc(OC)c1OC | 12 mm | inactive | 14 mm | inactive |  | 12 mm
